Laboratory results as given in publication PMC3115457 (Cellular signalling, 2011).
Ends that are not written are not given here. Peptide text beside a SMILES is read from it.

Columns and labels:
Gβγ = Gβγ (Homo sapiens, UniProt P59768+P62873); type: binding
Procedure, shortened: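 Biotinylated test peptides were captured on a streptavidin chip (Biacore 2000). Gβγ in 25 mM HEPES pH 8.0 was flowed over at 12.5, 25, 50, 100 and 200 nM at 20 μL/min. KD was obtained by fitting the sensorgrams in Biaevaluation, and residual plots were used to judge the fit.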

AC2 = AC2 (Rattus norvegicus, UniProt P26769); test: Adenylyl cyclase activity assay, basal AC2 activity in Hi5 membranes; type: biochemical
Procedure, shortened: (§1)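 AC2 came from membranes of Hi5 insect cells infected with recombinant AC2 baculovirus. Stimulants were constitutively active Gαs (Q227L) and Gβγ (Gβ1/His-Gγ2) purified from Hi5 cells. Peptides were tested from 46 nM to 300 μM, pre-incubated with membranes or G proteins, and run alongside control conditions. cAMP was measured radiometrically ([α-32P]ATP→[32P]cAMP) or by Lance kit. Duplicates were used, each repeated ≥2 times. IC50 came from non-linear regression.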

Gαs-stimulated AC2 = Gαs-stimulated AC2 (Rattus norvegicus, UniProt P26769); test: Adenylyl cyclase activity assay, Gαs stimulation of AC2; type: biochemical
Procedure, shortened: as §1

[1] = target: Gβγ stimulation of Gαs-stimulated AC2 (Homo sapiens, UniProt P59768+P62873); test: Adenylyl cyclase activity assay, Gβγ stimulation of Gαs-stimulated AC2; type: biochemical, Rat; settings: for Gαs/Gβγ stimulation % Max Inhibition: Gβγ stimulation of Gαs-stimulated AC2, cAMP level at 300 μM peptide, peptides 46 nM to 300 μM
Procedure, shortened: as §1

Chain of AC2 (P26769 whole entry): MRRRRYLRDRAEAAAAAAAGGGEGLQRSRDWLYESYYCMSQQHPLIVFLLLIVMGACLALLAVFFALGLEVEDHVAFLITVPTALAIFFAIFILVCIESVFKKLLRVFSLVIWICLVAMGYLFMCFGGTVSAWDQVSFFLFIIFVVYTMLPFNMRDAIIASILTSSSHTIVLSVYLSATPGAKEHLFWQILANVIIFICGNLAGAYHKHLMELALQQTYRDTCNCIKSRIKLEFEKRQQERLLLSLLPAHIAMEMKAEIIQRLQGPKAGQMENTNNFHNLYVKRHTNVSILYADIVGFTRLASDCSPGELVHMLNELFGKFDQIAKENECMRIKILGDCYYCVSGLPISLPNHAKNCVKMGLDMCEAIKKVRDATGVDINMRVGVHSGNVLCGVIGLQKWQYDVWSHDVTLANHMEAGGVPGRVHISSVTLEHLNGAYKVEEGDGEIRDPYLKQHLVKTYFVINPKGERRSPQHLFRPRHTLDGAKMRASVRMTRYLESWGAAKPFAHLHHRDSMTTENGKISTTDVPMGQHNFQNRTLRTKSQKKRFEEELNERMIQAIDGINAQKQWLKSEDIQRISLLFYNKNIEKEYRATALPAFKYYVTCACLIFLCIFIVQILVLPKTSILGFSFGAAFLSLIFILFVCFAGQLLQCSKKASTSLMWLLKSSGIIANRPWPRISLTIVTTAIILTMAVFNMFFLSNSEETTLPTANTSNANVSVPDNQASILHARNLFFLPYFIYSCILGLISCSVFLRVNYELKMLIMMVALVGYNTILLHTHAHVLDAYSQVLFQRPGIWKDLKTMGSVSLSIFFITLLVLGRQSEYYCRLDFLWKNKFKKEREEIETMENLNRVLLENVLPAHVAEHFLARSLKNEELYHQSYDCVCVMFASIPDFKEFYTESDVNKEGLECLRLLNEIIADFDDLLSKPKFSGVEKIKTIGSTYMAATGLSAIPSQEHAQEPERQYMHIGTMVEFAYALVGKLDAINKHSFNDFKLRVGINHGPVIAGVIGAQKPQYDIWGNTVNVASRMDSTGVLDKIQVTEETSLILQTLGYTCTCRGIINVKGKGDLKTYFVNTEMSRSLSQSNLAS
Chain of Gαs-stimulated AC2 (P26769 whole entry): as above
Chain of Gβγ stimulation of Gαs-stimulated AC2 (P62873 2-340 limits assumed): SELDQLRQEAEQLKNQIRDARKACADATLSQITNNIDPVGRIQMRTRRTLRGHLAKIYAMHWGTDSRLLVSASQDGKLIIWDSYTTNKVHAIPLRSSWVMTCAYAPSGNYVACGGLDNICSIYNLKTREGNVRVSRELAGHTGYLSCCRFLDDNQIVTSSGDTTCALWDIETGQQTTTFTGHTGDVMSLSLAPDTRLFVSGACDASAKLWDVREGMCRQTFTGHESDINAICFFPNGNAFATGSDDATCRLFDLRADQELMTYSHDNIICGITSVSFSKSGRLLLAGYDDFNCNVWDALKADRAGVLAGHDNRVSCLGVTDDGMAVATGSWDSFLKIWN
Chain of Gβγ stimulation of Gαs-stimulated AC2 (P59768 2-68 limits assumed): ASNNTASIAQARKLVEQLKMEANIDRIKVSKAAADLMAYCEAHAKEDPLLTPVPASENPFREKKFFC
Chain of Gβγ (P62873 2-340 limits assumed): as the sequence (P62873 2-340 limits assumed) above
Chain of Gβγ (P59768 2-68 limits assumed): as the sequence (P59768 2-68 limits assumed) above

| Compound | Kd (Gβγ) | IC50 (AC2) | IC50 (Gαs-stimulated AC2) | IC50 [1] | Gαs/Gβγ stimulation % Max Inhibition [1] | Gαs/Gβγ stimulation % Max Inhibition ([1]; listed as C1b 578-602) | Binding to Gβγ (in words) (Gβγ; Biacore SPR, immobilized biotinylated peptide, Gβγ 12.5-200 nM) | Gαs/Gβγ stimulation % Max Inhibition ([1]; listed as C1a region) |
| --- | --- | --- | --- | --- | --- | --- | --- | --- |
| ISLLFYNKVLEKEYRATALPAFKYY [AC2 C1b (578-602)] | 0.102 ± 0.014 µM | 38.5 µM | 2.5 µM | 2.2 µM | 113.1% | > 100% |  |  |
| MTTENGKISTTDVPMGQHNFQNRTLR-OH [AC2 C1b (515-541)] |  |  |  |  |  |  | did not interact with Gβγ |  |
| CC[C@H](C)[C@H](NC(=O)[C@@H]1CCCN1C(=O)[C@H](CC(C)C)NC(=O)CNC(=O)[C@H](CO)NC(=O)[C@@H](NC(=O)[C@H](CS)NC(=O)[C@H](Cc1ccc(O)cc1)NC(=O)[C@H](Cc1ccc(O)cc1)NC(=O)[C@@H](N)CS)C(C)C)C(=O)N[C@@H](CO)C(=O)N[C@@H](CC(C)C)C(=O)N1CCC[C@H]1C(=O)N[C@@H](CC(N)=O)C(=O)N[C@@H](Cc1c[nH]cn1)C(=O)N[C@@H](C)C(=O)N[C@@H](CCCCN)C(=O)N[C@@H](CC(N)=O)C(=O)N[C@@H](CS)C(=O)N[C@H](C(=O)N[C@@H](CCCCN)C(=O)N[C@@H](CCSC)C(=O)O)C(C)C [AC2 C1a (339-360)] (H-CYYCVSGLPISLPNHAKNCVKM-OH) | 0.0405 ± 0.0063 µM | 7.7 µM | 82.3 µM | 5.6 µM |  |  |  | 88% |
| MTRYLESWGAAKPFAHL [AC2 C1b (493-509), reference compound] | 0.0027 ± 0.0013 µM |  |  |  |  |  |  |  |
| ERMIQAIDGINAQKQWLKSEDIQR [AC2 C1b (554-577)] |  | 16.7 µM | 36.7 µM | 12.2 µM | 11.5% |  |  |  |
| RYLESWGAAKPFAHLHHRDS [AC2 C1b (495-514)] | 0.0047 ± 0.0017 µM | > 100 µM | 32.9 µM | 13.9 µM | 67.0% |  |  |  |
| QEHAQEPERQYMHIGTMVEFAYALVGK [QEHA C2 (956-982), reference compound] | 0.0139 ± 0.0088 µM |  |  |  |  |  |  |  |
